Values after ≈ are worked out from the molar mass of the structure shown. Active and inactive are the calls of the source. The rule behind the calls is not given here.
Tests used:
Cryptococcus neoformans [1] = assay: Antifungal activity against Cryptococcus neoformans ATCC 32264 after 48 hrs by microplate reader analysis; assay type: functional; settings: ATCC 32264, 48 h
In short: (§1)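 Microplate growth-inhibition assay in RPMI-1640, compound at final 250–0.98 µg/mL (DMSO ≤1%). Inoculum 1–5 × 10³ CFU/mL. Sterility and DMSO growth controls included. Percent inhibition is computed from blank-corrected OD relative to the growth control, tested in duplicate.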

Candida albicans [2] = assay: Antifungal activity against Candida albicans ATCC 10231 assessed as growth inhibition at 3.9 ug/mL after 24 hrs by microplate reader analysis; assay type: functional; settings: ATCC 10231, 24 h, read-out: GI
In short: (§2)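 96-well RPMI-1640 wells with compound at final 250–0.98 µg/mL (DMSO ≤1%). Inoculum 100 µL, 1–5 × 10³ CFU/mL, 200 µL final. Each well includes growth (DMSO, no compound) and sterility controls. % inhibition = 100 − (CTW−SCW)/(GCW−SCW) × 100, run in duplicate.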

Candida albicans [3] = assay: Antifungal activity against Candida albicans ATCC 10231 assessed as growth inhibition at 31.25 ug/mL after 24 hrs by microplate reader analysis; assay type: functional; settings: ATCC 10231, 24 h, read-out: GI; in short: as §2
Cryptococcus neoformans [4] = assay: Antifungal activity against Cryptococcus neoformans ATCC 32264 assessed as growth inhibition at 125 ug/mL after 48 hrs by microplate reader analysis; assay type: functional; settings: ATCC 32264, 48 h, read-out: GI; in short: as §1
Candida albicans [5] = assay: Antifungal activity against Candida albicans ATCC 10231 assessed as growth inhibition at 62.5 ug/mL after 24 hrs by microplate reader analysis; assay type: functional; settings: ATCC 10231, 24 h, read-out: GI; in short: as §2
Cryptococcus neoformans [6] = assay: Fungicidal activity against Cryptococcus neoformans ATCC 32264 after 48 hrs by agar plate dilution method; assay type: functional; settings: ATCC 32264, 48 h
In short: (§3)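 MFC: after the microdilution MIC, material from each clear well was plated onto RPMI-1640 agar buffered with MOPS. Plates incubated at 30 °C and read after 48 h. MFC is the lowest concentration giving total inhibition of visible growth.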

Cryptococcus neoformans [7] = assay: Antifungal activity against Cryptococcus neoformans ATCC 32264 assessed as growth inhibition at 31.25 ug/mL after 48 hrs by microplate reader analysis; assay type: functional; settings: ATCC 32264, 48 h, read-out: GI; in short: as §1
[8] = Acute toxicity in bony fish assessed as mortality at 38.4 ug/mL after 96 hrs; settings: actinopterygii; read-out: Activity
In short: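 Guppy (Poecilia reticulata) acute static exposure: 10 fish per concentration in 2 L wide-mouthed jars holding the test solution. Compounds were added from […] to give the final concentrations. Dead fish were counted and removed every 24 h, with general condition noted; percentage mortality was scored at 96 h. Two experiments, each in triplicate.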

Cryptococcus neoformans [9] = assay: Antifungal activity against Cryptococcus neoformans ATCC 32264 assessed as growth inhibition at 250 ug/mL after 48 hrs by microplate reader analysis; assay type: functional; settings: ATCC 32264, 48 h, read-out: GI; in short: as §1
Candida albicans [10] = assay: Antifungal activity against Candida albicans ATCC 10231 after 24 hrs by microplate reader analysis; assay type: functional; settings: ATCC 10231, 24 h; in short: as §2
Candida albicans [11] = assay: Antifungal activity against Candida albicans ATCC 10231 after 48 hrs by NCCLS broth microdilution method; assay type: functional; settings: ATCC 10231, 48 h, read-out: MIC100
In short: (§4)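 Yeast MIC by NCCLS M27-A3 broth microdilution in RPMI-1640 buffered to pH 7.0 with MOPS. Twofold dilutions of 250–0.98 µg/mL, final DMSO ≤1%. Inoculum 1–5 × 10³ CFU/mL. Incubated at 30 °C in a moist dark chamber. Read visually at 48 h. MIC100 is the lowest concentration with no visible growth versus drug-free control.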

Candida tropicalis [12] = assay: Antifungal activity against Candida tropicalis by microplate reader analysis; assay type: functional
Candida tropicalis [13] = assay: Antifungal activity against Candida tropicalis after 48 hrs by NCCLS broth microdilution method; assay type: functional; settings: read-out: MIC100; in short: as §4
Cryptococcus neoformans [14] = assay: Antifungal activity against Cryptococcus neoformans ATCC 32264 assessed as growth inhibition at 15.6 ug/mL after 48 hrs by microplate reader analysis; assay type: functional; settings: ATCC 32264, 48 h, read-out: GI; in short: as §1
Cryptococcus neoformans [15] = assay: Antifungal activity against Cryptococcus neoformans ATCC 32264 assessed as growth inhibition at 7.8 ug/mL after 48 hrs by microplate reader analysis; assay type: functional; settings: ATCC 32264, 48 h, read-out: GI; in short: as §1
Candida albicans [16] = assay: Fungicidal activity against Candida albicans ATCC 10231 at 0.98 to 250 ug/mL after 48 hrs by agar plate dilution method; assay type: functional, organism-based; in short: as §3
Cryptococcus neoformans [17] = assay: Antifungal activity against Cryptococcus neoformans ATCC 32264 assessed as growth inhibition at 3.9 ug/mL after 48 hrs by microplate reader analysis; assay type: functional; settings: ATCC 32264, 48 h, read-out: GI; in short: as §1
Candida tropicalis [18] = assay: Fungicidal activity against Candida tropicalis at 0.98 to 250 ug/mL after 48 hrs by agar plate dilution method; assay type: functional, organism-based; in short: as §3
Aspergillus flavus = assay: Antifungal activity against Aspergillus flavus ATCC 9170 at 0.98 to 250 ug/mL by NCCLS broth microdilution method; assay type: functional, organism-based
In short: (§5)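 MIC by broth microdilution per NCCLS M27-A3/M38-A2 in RPMI-1640 buffered to pH 7.0 with MOPS. Twofold dilutions from 250–0.98 µg/mL, final DMSO ≤1%. Inoculum 1–5 × 10³ CFU/mL. Incubated in a moist dark chamber, 30 °C for Aspergillus and 28–30 °C for dermatophytes. Read visually when control growth allowed. Endpoint is the lowest concentration giving total inhibition of visible growth (MIC100).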

Candida tropicalis [19] = assay: Antifungal activity against Candida tropicalis assessed as growth inhibition at 3.9 ug/mL by microplate reader analysis; assay type: functional; settings: read-out: GI
Candida albicans [20] = assay: Antifungal activity against Candida albicans ATCC 10231 assessed as growth inhibition at 250 ug/mL after 24 hrs by microplate reader analysis; assay type: functional; settings: ATCC 10231, 24 h, read-out: GI; in short: as §2
Aspergillus fumigatus = assay: Antifungal activity against Aspergillus fumigatus ATCC 26934 at 0.98 to 250 ug/mL by NCCLS broth microdilution method; assay type: functional, organism-based; in short: as §5
[21] = system: Trichophyton mentagrophytes; assay: Antifungal activity against Trichophyton mentagrophytes ATCC 9972 at 0.98 to 250 ug/mL by NCCLS broth microdilution method; assay type: functional, organism-based; in short: as §5
Cryptococcus neoformans [22] = assay: Antifungal activity against Cryptococcus neoformans ATCC 32264 assessed as growth inhibition at 62.5 ug/mL after 48 hrs by microplate reader analysis; assay type: functional; settings: ATCC 32264, 48 h, read-out: GI; in short: as §1
Candida tropicalis [23] = assay: Antifungal activity against Candida tropicalis assessed as growth inhibition at 62.5 ug/mL by microplate reader analysis; assay type: functional; settings: read-out: GI
Trichophyton rubrum = assay: Antifungal activity against Trichophyton rubrum CCC 110 at 0.98 to 250 ug/mL by NCCLS broth microdilution method; assay type: functional, organism-based; in short: as §5
Nannizzia gypsea = assay: Antifungal activity against Microsporum gypseum CCC 115 at 0.98 to 250 ug/mL by NCCLS broth microdilution method; assay type: functional, organism-based; in short: as §5
Candida tropicalis [24] = assay: Antifungal activity against Candida tropicalis assessed as growth inhibition at 250 ug/mL by microplate reader analysis; assay type: functional; settings: read-out: GI
Candida tropicalis [25] = assay: Antifungal activity against Candida tropicalis assessed as growth inhibition at 31.25 ug/mL by microplate reader analysis; assay type: functional; settings: read-out: GI
Candida tropicalis [26] = assay: Antifungal activity against Candida tropicalis assessed as growth inhibition at 125 ug/mL by microplate reader analysis; assay type: functional; settings: read-out: GI
Candida albicans [27] = assay: Antifungal activity against Candida albicans ATCC 10231 assessed as growth inhibition at 125 ug/mL after 24 hrs by microplate reader analysis; assay type: functional; settings: ATCC 10231, 24 h, read-out: GI; in short: as §2
Candida tropicalis [28] = assay: Antifungal activity against Candida tropicalis assessed as growth inhibition at 7.8 ug/mL by microplate reader analysis; assay type: functional; settings: read-out: GI
Candida albicans [29] = assay: Antifungal activity against Candida albicans ATCC 10231 assessed as growth inhibition at 7.8 ug/mL after 24 hrs by microplate reader analysis; assay type: functional; settings: ATCC 10231, 24 h, read-out: GI; in short: as §2
Cryptococcus neoformans [30] = assay: Antifungal activity against Cryptococcus neoformans ATCC 32264 after 48 hrs by NCCLS broth microdilution method; assay type: functional; settings: ATCC 32264, 48 h, read-out: MIC100; in short: as §4
Candida tropicalis [31] = assay: Antifungal activity against Candida tropicalis assessed as growth inhibition at 15.6 ug/mL by microplate reader analysis; assay type: functional; settings: read-out: GI
Candida albicans [32] = assay: Antifungal activity against Candida albicans ATCC 10231 assessed as growth inhibition at 15.6 ug/mL after 24 hrs by microplate reader analysis; assay type: functional; settings: ATCC 10231, 24 h, read-out: GI; in short: as §2
Aspergillus niger = assay: Antifungal activity against Aspergillus niger ATCC 9029 at 0.98 to 250 ug/mL by NCCLS broth microdilution method; assay type: functional, organism-based; in short: as §5

COc1nc(N)nc(Nc2cccc(Cl)c2)c1N=O
MIC50 (Cryptococcus neoformans [1]): 3.9 µg/mL (≈ 13.9 µM)
inhibition of growth at 3.9 µg/mL (Candida albicans [2]): 53.3%
inhibition of growth at 31.25 µg/mL (Candida albicans [3]): 91.8%
inhibition of growth at 125 µg/mL (Cryptococcus neoformans [4]): 100%
inhibition of growth at 62.5 µg/mL (Candida albicans [5]): 92.7%
MFC (Cryptococcus neoformans [6]): 250 µg/mL (≈ 894 µM)
inhibition of growth at 31.25 µg/mL (Cryptococcus neoformans [7]): 81.3%
mortality at 96 h, 38.4 ug/mL [8]: 0%
inhibition of growth at 250 µg/mL (Cryptococcus neoformans [9]): 100%
MIC50 (Candida albicans [10]): 3.9 µg/mL (≈ 13.9 µM)
MIC (Candida albicans [11]): 125 µg/mL (≈ 447 µM)
MIC50 (Candida tropicalis [12]): 3.9 µg/mL (≈ 13.9 µM)
MIC (Candida tropicalis [13]): 125 µg/mL (≈ 447 µM)
inhibition of growth at 15.6 µg/mL (Cryptococcus neoformans [14]): 80.6%
inhibition of growth at 7.8 µg/mL (Cryptococcus neoformans [15]): 74.9%
Activity (Candida albicans [16]): inactive
inhibition of growth at 3.9 µg/mL (Cryptococcus neoformans [17]): 53.2%
Activity (Candida tropicalis [18]): inactive
Activity (Aspergillus flavus): inactive
inhibition of growth at 3.9 µg/mL (Candida tropicalis [19]): 48.8%
inhibition of growth at 250 µg/mL (Candida albicans [20]): 100%
Activity (Aspergillus fumigatus): inactive
Activity [21]: inactive
inhibition of growth at 62.5 µg/mL (Cryptococcus neoformans [22]): 83.7%
inhibition of growth at 62.5 µg/mL (Candida tropicalis [23]): 87.9%
Activity (Trichophyton rubrum): inactive
Activity (Nannizzia gypsea): inactive
inhibition of growth at 250 µg/mL (Candida tropicalis [24]): 100%
inhibition of growth at 31.25 µg/mL (Candida tropicalis [25]): 85.2%
inhibition of growth at 125 µg/mL (Candida tropicalis [26]): 100%
inhibition of growth at 125 µg/mL (Candida albicans [27]): 100%
inhibition of growth at 7.8 µg/mL (Candida tropicalis [28]): 64.5%
inhibition of growth at 7.8 µg/mL (Candida albicans [29]): 80.3%
MIC (Cryptococcus neoformans [30]): 125 µg/mL (≈ 447 µM)
inhibition of growth at 15.6 µg/mL (Candida tropicalis [31]): 75.2%
inhibition of growth at 15.6 µg/mL (Candida albicans [32]): 86.3%
Activity (Aspergillus niger): inactive

— ChEMBL document CHEMBL2146464, “Structure-activity relationship study of nitrosopyrimidines acting as antifungal agents” (Bioorg Med Chem, 2012)
